# Laboratory results reported in ChEMBL document CHEMBL2040727, “Substituted thiazoles VI. Synthesis and antitumor activity of new 2-acetamido- and 2 or 3-propanamido-thiazole analogs” (2012).
# What was measured:
# Type in all cases: functional
# HL-60(TB) = test: Growth inhibition of human HL-60(TB) cells at 10 uM after 48 hrs by coulter counter analysis; conditions: HL-60, 48 h, read-out: GI
# Method in brief: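 Cells grown in RPMI 1640 with 10% FBS. Compound was dissolved in DMSO and diluted in PBS (under 1% DMSO final), then added in duplicate wells to culture at 6 × 10⁴ cells/ml. PBS/DMSO vehicle controls were included. Incubated at 37 °C, humidified 5% CO₂, for 48 h. Cells were diluted 10-fold in saline and Coulter-counted. Single-dose NCI-60 screen, read as percent growth inhibition.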
# K562 = test: Growth inhibition of human K562 cells at 10 uM after 48 hrs by coulter counter analysis; conditions: K562, 48 h, read-out: GI
# Method in brief: (§1)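 Single-dose NCI 60-line panel screen of test compounds. Cells grown in RPMI 1640 with 10% FBS. Compounds dissolved in DMSO, then diluted in phosphate buffer saline (final DMSO below 1%). Wells run in duplicate at 6 × 10⁴ cells/ml. Controls held PBS and DMSO at matching dilutions. Incubation 48 h at 37 °C under humidified 5% CO2. Cells diluted tenfold in saline and counted by Coulter counter. Percent growth inhibition taken from mean-graph of treated-cell growth.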
# MOLT-4 = test: Growth inhibition of human MOLT4 cells at 10 uM after 48 hrs by coulter counter analysis; conditions: MOLT-4, 48 h, read-out: GI; method in brief: as §1
# RPMI-8226 = test: Growth inhibition of human RPMI8226 cells at 10 uM after 48 hrs by coulter counter analysis; conditions: RPMI-8226, 48 h, read-out: GI; method in brief: as §1
# SR = test: Growth inhibition of human SR cells at 10 uM after 48 hrs by coulter counter analysis; conditions: read-out: GI
# Method in brief: (§2)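 Single-dose screen in the NCI 60 cell line panel. Cells grown in RPMI 1640 with 10% FBS. Compounds dissolved in DMSO and diluted in phosphate buffered saline, final DMSO under 1%. Duplicate wells seeded from culture at 6 × 10⁴ cells/ml. Incubated 48 h at 37 °C, humidified, 5% CO2. Cells diluted tenfold in saline and Coulter-counted. Percent growth inhibition computed against PBS/DMSO controls.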
# A549 = test: Growth inhibition of human A549/ATCC cells at 10 uM after 48 hrs by coulter counter analysis; conditions: A549, 48 h, read-out: GI; method in brief: as §1
# HOP-92 = test: Growth inhibition of human HOP92 cells at 10 uM after 48 hrs by coulter counter analysis; conditions: HOP-92, 48 h, read-out: GI; method in brief: as §1
# NCI-H23 = test: Growth inhibition of human NCI-H23 cells at 10 uM after 48 hrs by coulter counter analysis; conditions: NCI-H23, 48 h, read-out: GI; method in brief: as §1
# NCI-H322M = test: Growth inhibition of human NCI-H322M cells at 10 uM after 48 hrs by coulter counter analysis; conditions: read-out: GI; method in brief: as §1
# NCI-H460 = test: Growth inhibition of human NCI-H460 cells at 10 uM after 48 hrs by coulter counter analysis; conditions: NCI-H460, 48 h, read-out: GI; method in brief: as §1
# HCC 2998 = test: Growth inhibition of human HCC2998 cells at 10 uM after 48 hrs by coulter counter analysis; conditions: HCC 2998, 48 h, read-out: GI; method in brief: as §1
# HCT-116 = test: Growth inhibition of human HCT116 cells at 10 uM after 48 hrs by coulter counter analysis; conditions: HCT-116, 48 h, read-out: GI; method in brief: as §1
# HCT-15 = test: Growth inhibition of human HCT15 cells at 10 uM after 48 hrs by coulter counter analysis; conditions: HCT-15, 48 h, read-out: GI; method in brief: as §1
# HT-29 = test: Growth inhibition of human HT-29 cells at 10 uM after 48 hrs by coulter counter analysis; conditions: HT-29, 48 h, read-out: GI; method in brief: as §1
# KM12 = test: Growth inhibition of human KM12 cells at 10 uM after 48 hrs by coulter counter analysis; conditions: KM12, 48 h, read-out: GI; method in brief: as §1
# SW-620 = test: Growth inhibition of human SW620 cells at 10 uM after 48 hrs by coulter counter analysis; conditions: SW-620, 48 h, read-out: GI; method in brief: as §2
# SF-295 = test: Growth inhibition of human SF295 cells at 10 uM after 48 hrs by coulter counter analysis; conditions: SF-295, 48 h, read-out: GI; method in brief: as §1
# SF-539 = test: Growth inhibition of human SF539 cells at 10 uM after 48 hrs by coulter counter analysis; conditions: SF-539, 48 h, read-out: GI; method in brief: as §1
# SNB-75 = test: Growth inhibition of human SNB75 cells at 10 uM after 48 hrs by coulter counter analysis; conditions: SNB-75, 48 h, read-out: GI; method in brief: as §2
# U-251 = test: Growth inhibition of human U251 cells at 10 uM after 48 hrs by coulter counter analysis; conditions: U-251, 48 h, read-out: GI; method in brief: as §2
# M14 = test: Growth inhibition of human M14 cells at 10 uM after 48 hrs by coulter counter analysis; conditions: M14, 48 h, read-out: GI; method in brief: as §1
# SK-MEL-2 = test: Growth inhibition of human SK-MEL-2 cells at 10 uM after 48 hrs by coulter counter analysis; conditions: SK-MEL-2, 48 h, read-out: GI; method in brief: as §1
# SK-MEL-5 = test: Growth inhibition of human SK-MEL-5 cells at 10 uM after 48 hrs by coulter counter analysis; conditions: SK-MEL-5, 48 h, read-out: GI; method in brief: as §1
# UACC-62 = test: Growth inhibition of human UACC62 cells at 10 uM after 48 hrs by coulter counter analysis; conditions: UACC-62, 48 h, read-out: GI; method in brief: as §2
# OVCAR-4 = test: Growth inhibition of human OVCAR4 cells at 10 uM after 48 hrs by coulter counter analysis; conditions: OVCAR-4, 48 h, read-out: GI; method in brief: as §1
# A498 = test: Growth inhibition of human A498 cells at 10 uM after 48 hrs by coulter counter analysis; conditions: A498, 48 h, read-out: GI; method in brief: as §1
# ACHN = test: Growth inhibition of human ACHN cells at 10 uM after 48 hrs by coulter counter analysis; conditions: read-out: GI; method in brief: as §1
# RXF 393 = test: Growth inhibition of human RXF393 cells at 10 uM after 48 hrs by coulter counter analysis; conditions: RXF 393, 48 h, read-out: GI; method in brief: as §1
# UO-31 = test: Growth inhibition of human UO31 cells at 10 uM after 48 hrs by coulter counter analysis; conditions: UO-31, 48 h, read-out: GI; method in brief: as §2
# PC-3 = test: Growth inhibition of human PC3 cells at 10 uM after 48 hrs by coulter counter analysis; conditions: PC-3, 48 h, read-out: GI; method in brief: as §1
# DU-145 = test: Growth inhibition of human DU145 cells at 10 uM after 48 hrs by coulter counter analysis; conditions: DU-145, 48 h, read-out: GI; method in brief: as §1
# MCF7 = test: Growth inhibition of human MCF7 cells at 10 uM after 48 hrs by coulter counter analysis; conditions: MCF7, 48 h, read-out: GI; method in brief: as §1
# T47D = test: Growth inhibition of human T47D cells at 10 uM after 48 hrs by coulter counter analysis; conditions: read-out: GI; method in brief: as §2
# CCRF-CEM = test: Growth inhibition of human CCRF-CEM cells at 10 uM after 48 hrs by coulter counter analysis; conditions: read-out: GI; method in brief: as §1
compound,measurement,setting,value
Cc1cnc(NC(=O)CN2CCN(c3ccccc3)CC2)s1,inhibition of growth at 10 µM,HL-60(TB),< 10%
same,inhibition of growth at 10 µM,K562,< 10%
same,inhibition of growth at 10 µM,MOLT-4,< 10%
same,inhibition of growth at 10 µM,RPMI-8226,< 10%
same,inhibition of growth at 10 µM,SR,< 10%
same,inhibition of growth at 10 µM,A549,< 10%
same,inhibition of growth at 10 µM,HOP-92,< 10%
same,inhibition of growth at 10 µM,NCI-H23,< 10%
same,inhibition of growth at 10 µM,NCI-H322M,< 10%
same,inhibition of growth at 10 µM,NCI-H460,< 10%
same,inhibition of growth at 10 µM,HCC 2998,< 10%
same,inhibition of growth at 10 µM,HCT-116,< 10%
same,inhibition of growth at 10 µM,HCT-15,< 10%
same,inhibition of growth at 10 µM,HT-29,< 10%
same,inhibition of growth at 10 µM,KM12,< 10%
same,inhibition of growth at 10 µM,SW-620,< 10%
same,inhibition of growth at 10 µM,SF-295,< 10%
same,inhibition of growth at 10 µM,SF-539,< 10%
same,inhibition of growth at 10 µM,SNB-75,< 10%
same,inhibition of growth at 10 µM,U-251,< 10%
same,inhibition of growth at 10 µM,M14,< 10%
same,inhibition of growth at 10 µM,SK-MEL-2,< 10%
same,inhibition of growth at 10 µM,SK-MEL-5,< 10%
same,inhibition of growth at 10 µM,UACC-62,< 10%
same,inhibition of growth at 10 µM,OVCAR-4,< 10%
same,inhibition of growth at 10 µM,A498,< 10%
same,inhibition of growth at 10 µM,ACHN,< 10%
same,inhibition of growth at 10 µM,RXF 393,< 10%
same,inhibition of growth at 10 µM,UO-31,13.1%
same,inhibition of growth at 10 µM,PC-3,< 10%
same,inhibition of growth at 10 µM,DU-145,< 10%
same,inhibition of growth at 10 µM,MCF7,< 10%
same,inhibition of growth at 10 µM,T47D,< 10%
same,inhibition of growth at 10 µM,CCRF-CEM,69.3%
